Results as given in ChEMBL document CHEMBL4689842, “EUbOPEN Chemogenomics Library wave 1” (2021).

Columns and labels:
Type in all cases: toxicity, cell-based
HEK-293T = experiment: Incucyte cell viability with HEK293T; conditions: human, 10 µM, compound concentration 10 uM; further: filed as whole numbers so only -1 and 0 and 1 occur
Fibroblast [1] = experiment: Multiplex assay against human fibroblast
Outline: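 With compound added, live cells were imaged on a CQ1 microscope at 37°C and 5% CO2; staining with Hoechst33342, BioTracker Green Microtubule Cytoskeleton Dye, MitoTracker Red and Annexin V Alexa Fluor 680 had been done at seeding. The CellPathfinder machine-learning gating scheme split cells into Hoechst high-intensity objects or normal cells, normal cells into healthy, pyknosed or fragmented nuclei, and pyknosed cells into mitotic or apoptotic. The tubulin, mitochondrial-mass and membrane-permeability phenotypes are per cents of healthy-nucleus cells.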

Fibroblast [2] = experiment: Incucyte cell viability with human fibroblast; conditions: 10 µM, compound concentration 10 uM; further: filed as whole numbers so only -1 and 0 and 1 occur
U2OS = experiment: Incucyte cell viability with U2OS; conditions: human, 10 µM, compound concentration 10 uM; further: filed as whole numbers so only -1 and 0 and 1 occur
[3] = 0 h, replicate number 1, timepoint 0 hours
[4] = 24 h, replicate number 1, timepoint 24 hours
[5] = 12 h, 1 µM, compound concentration 1 uM, replicate 1
[6] = 12 h, 1 µM, compound concentration 1 uM, replicate 2
[7] = 12 h, 10 µM, compound concentration 10 uM, replicate 1
[8] = 12 h, 10 µM, compound concentration 10 uM, replicate 2
[9] = 24 h, 1 µM, compound concentration 1 uM, replicate 1
[10] = 24 h, 1 µM, compound concentration 1 uM, replicate 2
[11] = 24 h, 10 µM, compound concentration 10 uM, replicate 1
[12] = 24 h, 10 µM, compound concentration 10 uM, replicate 2
[13] = 48 h, 1 µM, compound concentration 1 uM, replicate 1
[14] = 48 h, 1 µM, compound concentration 1 uM, replicate 2
[15] = 48 h, 10 µM, compound concentration 10 uM, replicate 1
[16] = 48 h, 10 µM, compound concentration 10 uM, replicate 2

Cc1ccc(S(=O)(=O)NC2c3ccccc3Oc3ccccc32)cc1
Growth Rate (HEK-293T; [3]): 0 | Growth Rate (HEK-293T; 12 h, replicate number 1, timepoint 12 hours): 1 | Growth Rate (HEK-293T; 18 h, replicate number 1, timepoint 18 hours): 1 | Growth Rate (HEK-293T; [4]): 0 | Population Apoptotic (%) (Fibroblast [1]; [5]): 57% | Population Fragmented Nuclei (%) (Fibroblast [1]; [5]): 25% | Population Healthy Nuclei (%) (Fibroblast [1]; [5]): 46% | Population Hoechst High Intensity Objects (%) (Fibroblast [1]; [5]): 11% | Population Membrane Permeable-Phenotype (%) (Fibroblast [1]; [5]): 25% | Population Mitochondria Different-Phenotype (%) (Fibroblast [1]; [5]): 6% | Population Mitotic Cells (%) (Fibroblast [1]; [5]): 42% | Population Normal (%) (Fibroblast [1]; [5]): 88% | Population Pyknosed Nuclei (%) (Fibroblast [1]; [5]): 27% | Population Tubulin-Different-Phenotype (%) (Fibroblast [1]; [5]): 27% | Total Cell Count (Fibroblast [1]; [5]): 105 | Population Apoptotic (%) (Fibroblast [1]; [6]): 0% | Population Fragmented Nuclei (%) (Fibroblast [1]; [6]): 10% | Population Healthy Nuclei (%) (Fibroblast [1]; [6]): 76% | Population Hoechst High Intensity Objects (%) (Fibroblast [1]; [6]): 4% | Population Membrane Permeable-Phenotype (%) (Fibroblast [1]; [6]): 0% | Population Mitochondria Different-Phenotype (%) (Fibroblast [1]; [6]): 16% | Population Mitotic Cells (%) (Fibroblast [1]; [6]): 100% | Population Normal (%) (Fibroblast [1]; [6]): 95% | Population Pyknosed Nuclei (%) (Fibroblast [1]; [6]): 12% | Population Tubulin-Different-Phenotype (%) (Fibroblast [1]; [6]): 2% | Total Cell Count (Fibroblast [1]; [6]): 49 | Population Apoptotic (%) (Fibroblast [1]; [7]): 80% | Population Fragmented Nuclei (%) (Fibroblast [1]; [7]): 41% | Population Healthy Nuclei (%) (Fibroblast [1]; [7]): 41% | Population Hoechst High Intensity Objects (%) (Fibroblast [1]; [7]): 17% | Population Membrane Permeable-Phenotype (%) (Fibroblast [1]; [7]): 56% | Population Mitochondria Different-Phenotype (%) (Fibroblast [1]; [7]): 54% | Population Mitotic Cells (%) (Fibroblast [1]; [7]): 20% | Population Normal (%) (Fibroblast [1]; [7]): 82% | Population Pyknosed Nuclei (%) (Fibroblast [1]; [7]): 16% | Population Tubulin-Different-Phenotype (%) (Fibroblast [1]; [7]): 17% | Total Cell Count (Fibroblast [1]; [7]): 218 | Population Apoptotic (%) (Fibroblast [1]; [8]): 95% | Population Fragmented Nuclei (%) (Fibroblast [1]; [8]): 42% | Population Healthy Nuclei (%) (Fibroblast [1]; [8]): 34% | Population Hoechst High Intensity Objects (%) (Fibroblast [1]; [8]): 6% | Population Membrane Permeable-Phenotype (%) (Fibroblast [1]; [8]): 44% | Population Mitochondria Different-Phenotype (%) (Fibroblast [1]; [8]): 0% | Population Mitotic Cells (%) (Fibroblast [1]; [8]): 4% | Population Normal (%) (Fibroblast [1]; [8]): 93% | Population Pyknosed Nuclei (%) (Fibroblast [1]; [8]): 23% | Population Tubulin-Different-Phenotype (%) (Fibroblast [1]; [8]): 50% | Total Cell Count (Fibroblast [1]; [8]): 106 | Population Apoptotic (%) (Fibroblast [1]; [9]): 50% | Population Fragmented Nuclei (%) (Fibroblast [1]; [9]): 26% | Population Healthy Nuclei (%) (Fibroblast [1]; [9]): 51% | Population Hoechst High Intensity Objects (%) (Fibroblast [1]; [9]): 19% | Population Membrane Permeable-Phenotype (%) (Fibroblast [1]; [9]): 28% | Population Mitochondria Different-Phenotype (%) (Fibroblast [1]; [9]): 10% | Population Mitotic Cells (%) (Fibroblast [1]; [9]): 50% | Population Normal (%) (Fibroblast [1]; [9]): 80% | Population Pyknosed Nuclei (%) (Fibroblast [1]; [9]): 22% | Population Tubulin-Different-Phenotype (%) (Fibroblast [1]; [9]): 53% | Total Cell Count (Fibroblast [1]; [9]): 119 | Population Apoptotic (%) (Fibroblast [1]; [10]): 25% | Population Fragmented Nuclei (%) (Fibroblast [1]; [10]): 5% | Population Healthy Nuclei (%) (Fibroblast [1]; [10]): 88% | Population Hoechst High Intensity Objects (%) (Fibroblast [1]; [10]): 7% | Population Membrane Permeable-Phenotype (%) (Fibroblast [1]; [10]): 7% | Population Mitochondria Different-Phenotype (%) (Fibroblast [1]; [10]): 15% | Population Mitotic Cells (%) (Fibroblast [1]; [10]): 75% | Population Normal (%) (Fibroblast [1]; [10]): 92% | Population Pyknosed Nuclei (%) (Fibroblast [1]; [10]): 6% | Population Tubulin-Different-Phenotype (%) (Fibroblast [1]; [10]): 13% | Total Cell Count (Fibroblast [1]; [10]): 65 | Population Apoptotic (%) (Fibroblast [1]; [11]): 75% | Population Fragmented Nuclei (%) (Fibroblast [1]; [11]): 35% | Population Healthy Nuclei (%) (Fibroblast [1]; [11]): 53% | Population Hoechst High Intensity Objects (%) (Fibroblast [1]; [11]): 16% | Population Membrane Permeable-Phenotype (%) (Fibroblast [1]; [11]): 64% | Population Mitochondria Different-Phenotype (%) (Fibroblast [1]; [11]): 43% | Population Mitotic Cells (%) (Fibroblast [1]; [11]): 25% | Population Normal (%) (Fibroblast [1]; [11]): 83% | Population Pyknosed Nuclei (%) (Fibroblast [1]; [11]): 11% | Population Tubulin-Different-Phenotype (%) (Fibroblast [1]; [11]): 28% | Total Cell Count (Fibroblast [1]; [11]): 170 | Population Apoptotic (%) (Fibroblast [1]; [12]): 100% | Population Fragmented Nuclei (%) (Fibroblast [1]; [12]): 10% | Population Healthy Nuclei (%) (Fibroblast [1]; [12]): 68% | Population Hoechst High Intensity Objects (%) (Fibroblast [1]; [12]): 4% | Population Membrane Permeable-Phenotype (%) (Fibroblast [1]; [12]): 20% | Population Mitochondria Different-Phenotype (%) (Fibroblast [1]; [12]): 14% | Population Mitotic Cells (%) (Fibroblast [1]; [12]): 0% | Population Normal (%) (Fibroblast [1]; [12]): 95% | Population Pyknosed Nuclei (%) (Fibroblast [1]; [12]): 21% | Population Tubulin-Different-Phenotype (%) (Fibroblast [1]; [12]): 43% | Total Cell Count (Fibroblast [1]; [12]): 84 | Population Apoptotic (%) (Fibroblast [1]; [13]): 42% | Population Fragmented Nuclei (%) (Fibroblast [1]; [13]): 33% | Population Healthy Nuclei (%) (Fibroblast [1]; [13]): 50% | Population Hoechst High Intensity Objects (%) (Fibroblast [1]; [13]): 19% | Population Membrane Permeable-Phenotype (%) (Fibroblast [1]; [13]): 22% | Population Mitochondria Different-Phenotype (%) (Fibroblast [1]; [13]): 4% | Population Mitotic Cells (%) (Fibroblast [1]; [13]): 57% | Population Normal (%) (Fibroblast [1]; [13]): 80% | Population Pyknosed Nuclei (%) (Fibroblast [1]; [13]): 15% | Population Tubulin-Different-Phenotype (%) (Fibroblast [1]; [13]): 37% | Total Cell Count (Fibroblast [1]; [13]): 111 | Population Apoptotic (%) (Fibroblast [1]; [14]): 75% | Population Fragmented Nuclei (%) (Fibroblast [1]; [14]): 17% | Population Healthy Nuclei (%) (Fibroblast [1]; [14]): 75% | Population Hoechst High Intensity Objects (%) (Fibroblast [1]; [14]): 14% | Population Membrane Permeable-Phenotype (%) (Fibroblast [1]; [14]): 15% | Population Mitochondria Different-Phenotype (%) (Fibroblast [1]; [14]): 6% | Population Mitotic Cells (%) (Fibroblast [1]; [14]): 25% | Population Normal (%) (Fibroblast [1]; [14]): 85% | Population Pyknosed Nuclei (%) (Fibroblast [1]; [14]): 6% | Population Tubulin-Different-Phenotype (%) (Fibroblast [1]; [14]): 34% | Total Cell Count (Fibroblast [1]; [14]): 68 | Population Apoptotic (%) (Fibroblast [1]; [15]): 42% | Population Fragmented Nuclei (%) (Fibroblast [1]; [15]): 27% | Population Healthy Nuclei (%) (Fibroblast [1]; [15]): 66% | Population Hoechst High Intensity Objects (%) (Fibroblast [1]; [15]): 7% | Population Membrane Permeable-Phenotype (%) (Fibroblast [1]; [15]): 20% | Population Mitochondria Different-Phenotype (%) (Fibroblast [1]; [15]): 2% | Population Mitotic Cells (%) (Fibroblast [1]; [15]): 57% | Population Normal (%) (Fibroblast [1]; [15]): 92% | Population Pyknosed Nuclei (%) (Fibroblast [1]; [15]): 5% | Population Tubulin-Different-Phenotype (%) (Fibroblast [1]; [15]): 26% | Total Cell Count (Fibroblast [1]; [15]): 133 | Population Apoptotic (%) (Fibroblast [1]; [16]): 80% | Population Fragmented Nuclei (%) (Fibroblast [1]; [16]): 20% | Population Healthy Nuclei (%) (Fibroblast [1]; [16]): 72% | Population Hoechst High Intensity Objects (%) (Fibroblast [1]; [16]): 14% | Population Membrane Permeable-Phenotype (%) (Fibroblast [1]; [16]): 25% | Population Mitochondria Different-Phenotype (%) (Fibroblast [1]; [16]): 3% | Population Mitotic Cells (%) (Fibroblast [1]; [16]): 20% | Population Normal (%) (Fibroblast [1]; [16]): 85% | Population Pyknosed Nuclei (%) (Fibroblast [1]; [16]): 6% | Population Tubulin-Different-Phenotype (%) (Fibroblast [1]; [16]): 50% | Total Cell Count (Fibroblast [1]; [16]): 84 | Growth Rate (Fibroblast [2]; [3]): 0 | Growth Rate (Fibroblast [2]; [4]): 1 | Growth Rate (U2OS; [3]): 0 | Growth Rate (U2OS; 18 h, replicate number 2, timepoint 18 hours): 1 | Growth Rate (U2OS; [4]): 1 | Growth Rate (U2OS; 24 h, replicate number 2, timepoint 24 hours): 0
